Experimental data taken from ChEMBL document CHEMBL1143102, “Synthesis, radiofluorination, and in vitro evaluation of pyrazolo[1,5-a]pyridine-based dopamine D4 receptor ligands: discovery of an inverse agonist radioligand for PET” (J Med Chem, 2008).
pEC50, pKi: −log10 of the molar value.

Assays:
[1] = Stability in human serum at 37 degC after 90 mins; assay type: ADME, cell-free; details: read-out: Stability
Outline: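 PBS-formulated 18F-labeled compound (20 µL, 250 MBq/mL) is added to 200 µL human serum and incubated at 37 °C for up to 90 min. The percentage of intact radioligand is reported.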

[2] = Lipophilicity, log D at pH 7.4; assay type: physicochemical; details: buffer
Outline: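 Shake-flask partition of about 25 kBq 18F-labeled compound between 1-octanol and PBS pH 7.4, mixed 3 min at room temperature and centrifuged. Triplicate 100 µL samples of each phase are gamma-counted. log D7.4 = log(cpm octanol/cpm buffer), from 2–3 independent experiments in triplicate, mean ± SD.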

D(2) dopamine receptor [3] = target: T1, D(2) dopamine receptor (Homo sapiens, UniProt P14416); assay: Displacement of [3H]spiperone from cloned human dopamine D2L receptor expressed in CHO cells; assay type: cell-based
D(2) dopamine receptor [4] = target: T1, D(2) dopamine receptor; assay: Displacement of [3H]spiperone from cloned human dopamine D2S receptor expressed in CHO cells; assay type: cell-based
D(3) dopamine receptor = D(3) dopamine receptor (Homo sapiens, UniProt P35462); assay: Displacement of [3H]spiperone from cloned human dopamine D3 receptor expressed in CHO cells; assay type: cell-based
[5] = Displacement of [3H]spiperone from cloned human dopamine D4.4 receptor expressed in CHO cells; assay type: cell-based
D(1A) dopamine receptor = D(1A) dopamine receptor (Sus scrofa, UniProt P50130); assay: Displacement of [3H][…] from dopamine D1 receptor in pig striatal membrane; assay type: cell membranes, Striatum
[6] = Displacement of [3H]8-OH-DPAT from 5HT1A receptor in pig cortical membranes; assay type: cell membranes, Sus scrofa
Outline: (§1)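 Competition binding on porcine cortical membranes. Radioligands, each at 0.5 nM final: [3H]8-OH-DPAT for 5-HT1A, [3H]ketanserin for 5-HT2, [3H]prazosin for α1.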

[7] = target: 5-hydroxytryptamine receptor 2A (Sus scrofa, UniProt P50129); assay: Displacement of [3H]ketanserin from 5HT2 receptor in pig cortical membranes; assay type: cell membranes; outline: as §1
[8] = Displacement of [3H]prazosin from adrenergic alpha1 receptor in pig cortical membranes; assay type: cell membranes, Sus scrofa; outline: as §1
Homo sapiens [9] = species: Homo sapiens; assay: Selectivity for human dopamine D4.4 receptor over human dopamine D2L receptor
Homo sapiens [10] = species: Homo sapiens; assay: Selectivity for human dopamine D4.4 receptor over human dopamine D2S receptor
Homo sapiens [11] = species: Homo sapiens; assay: Selectivity for human dopamine D4.4 receptor over human dopamine D3 receptor
[12] = Agonist activity at rat dopamine D4.2 receptor expressed in CHO10001A cells assessed as incorporation of [3H]thymidine relative to quinpirole; assay type: functional
[13] = Agonist activity at rat dopamine D4.2 receptor expressed in CHO10001A cells assessed as incorporation of [3H]thymidine; assay type: functional, cell-based
[14] = target: T2, D(4) dopamine receptor (Rattus norvegicus) (UniProt P30729); assay: Displacement of 2-[4-(2-(2-[18F]fluoroethoxy)phenyl)piperazin-1-ylmethyl]pyrazolo[1,5-alpha]pyridine from dopamine D4 receptor in Sprague-Dawley rat brain
T2 sequence (whole entry): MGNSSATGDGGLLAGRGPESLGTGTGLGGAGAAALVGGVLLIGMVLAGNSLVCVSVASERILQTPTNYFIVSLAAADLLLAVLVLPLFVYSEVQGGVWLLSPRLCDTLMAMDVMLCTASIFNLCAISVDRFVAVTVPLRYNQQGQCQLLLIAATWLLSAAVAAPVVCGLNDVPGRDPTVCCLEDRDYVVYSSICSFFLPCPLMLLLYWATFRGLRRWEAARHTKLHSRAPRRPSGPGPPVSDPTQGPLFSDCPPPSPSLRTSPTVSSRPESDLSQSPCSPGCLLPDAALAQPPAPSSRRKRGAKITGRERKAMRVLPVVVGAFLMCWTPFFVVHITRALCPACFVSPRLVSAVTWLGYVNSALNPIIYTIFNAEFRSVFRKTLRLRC
Outline: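 In vitro autoradiography on 20 µm coronal brain cryosections from female Sprague–Dawley rats. Sections are preincubated 2 × 5 min, then incubated 60 min at room temperature with 110 kBq/mL [18F] radioligand, ± competitor (1 µM). Buffer: Tris-HCl, NaCl, EDTA, MgCl2 pH 7.4, with 0.5 µM DTG and 0.1 µM pindolol. Sections are washed cold, imaged by real-time autoradiography, and ROI intensities (cpm/mm2) are defined by HE counterstaining.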

T1 sequence (P14416 whole entry): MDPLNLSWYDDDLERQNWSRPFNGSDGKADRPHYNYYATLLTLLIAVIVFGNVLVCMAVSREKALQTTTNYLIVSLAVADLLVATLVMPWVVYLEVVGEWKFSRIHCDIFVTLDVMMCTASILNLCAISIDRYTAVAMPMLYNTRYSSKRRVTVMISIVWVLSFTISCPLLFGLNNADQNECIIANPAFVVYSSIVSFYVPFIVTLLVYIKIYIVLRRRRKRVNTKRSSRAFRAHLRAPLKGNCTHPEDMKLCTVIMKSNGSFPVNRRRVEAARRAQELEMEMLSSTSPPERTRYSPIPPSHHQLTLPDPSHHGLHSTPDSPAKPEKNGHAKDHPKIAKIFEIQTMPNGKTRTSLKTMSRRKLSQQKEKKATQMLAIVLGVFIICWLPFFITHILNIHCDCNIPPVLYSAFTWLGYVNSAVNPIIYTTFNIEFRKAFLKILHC
Sequence of D(3) dopamine receptor (P35462 whole entry): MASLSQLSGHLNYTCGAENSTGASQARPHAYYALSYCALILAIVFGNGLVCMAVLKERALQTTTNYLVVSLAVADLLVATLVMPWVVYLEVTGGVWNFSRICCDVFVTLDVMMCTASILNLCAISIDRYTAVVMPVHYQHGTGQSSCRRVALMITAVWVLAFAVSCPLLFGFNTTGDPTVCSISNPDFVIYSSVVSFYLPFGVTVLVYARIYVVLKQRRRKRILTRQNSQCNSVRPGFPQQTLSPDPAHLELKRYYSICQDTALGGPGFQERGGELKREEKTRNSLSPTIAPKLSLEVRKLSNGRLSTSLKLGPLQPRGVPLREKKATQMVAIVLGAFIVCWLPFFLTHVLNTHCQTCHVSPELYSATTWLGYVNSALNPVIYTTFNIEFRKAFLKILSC
Sequence of 5-hydroxytryptamine receptor 2A (P50129 whole entry): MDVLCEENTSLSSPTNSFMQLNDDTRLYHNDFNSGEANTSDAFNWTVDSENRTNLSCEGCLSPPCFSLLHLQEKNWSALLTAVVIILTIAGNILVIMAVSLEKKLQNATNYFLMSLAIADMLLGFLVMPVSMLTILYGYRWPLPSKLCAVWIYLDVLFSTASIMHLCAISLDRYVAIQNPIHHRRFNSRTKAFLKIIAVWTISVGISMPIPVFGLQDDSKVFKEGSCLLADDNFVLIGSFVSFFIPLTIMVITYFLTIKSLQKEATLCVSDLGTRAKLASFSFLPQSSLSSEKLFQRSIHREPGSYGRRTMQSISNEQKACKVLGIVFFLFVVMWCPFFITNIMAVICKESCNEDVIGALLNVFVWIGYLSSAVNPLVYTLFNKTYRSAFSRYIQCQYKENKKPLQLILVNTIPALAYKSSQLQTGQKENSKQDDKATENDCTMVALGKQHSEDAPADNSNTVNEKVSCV
Sequence of D(1A) dopamine receptor (P50130 whole entry): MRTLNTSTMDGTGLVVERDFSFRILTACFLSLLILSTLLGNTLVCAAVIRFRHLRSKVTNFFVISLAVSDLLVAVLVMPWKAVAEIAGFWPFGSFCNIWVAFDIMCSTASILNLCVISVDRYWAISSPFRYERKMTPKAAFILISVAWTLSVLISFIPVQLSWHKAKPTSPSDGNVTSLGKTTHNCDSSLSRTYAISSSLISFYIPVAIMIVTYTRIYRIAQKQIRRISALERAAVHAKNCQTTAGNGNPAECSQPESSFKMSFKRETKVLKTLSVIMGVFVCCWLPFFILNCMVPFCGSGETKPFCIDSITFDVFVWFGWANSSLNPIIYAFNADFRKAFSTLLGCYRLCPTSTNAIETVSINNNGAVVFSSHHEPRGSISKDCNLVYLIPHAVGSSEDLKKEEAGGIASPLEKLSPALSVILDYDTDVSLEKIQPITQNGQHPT

Structure (SMILES) | remaining at 1.5 h [1] [%] | logD [2] | pKi (D(2) dopamine receptor [3]) | pKi (D(2) dopamine receptor [4]) | pKi (D(3) dopamine receptor) | pKi [5] | pKi (D(1A) dopamine receptor) | pKi [6] | pKi [7] | pKi [8] | Ratio Ki (Homo sapiens [9]) | Ratio Ki (Homo sapiens [10]) | Ratio Ki (Homo sapiens [11]) | Efficacy [12] [%] | pEC50 [13] | Activity [14] [%]
[18F]CCOc1ccc(N2CCN(Cc3cnn4ccccc34)CC2)cc1 | > 96 | 2.12 |  |  |  |  |  |  |  |  |  |  |  |  |  | 
[18F]CCOc1ccc(N2CCN(Cc3cc4ccccn4n3)CC2)cc1 | > 99 | 1.99 |  |  |  |  |  |  |  |  |  |  |  |  |  | 
Brc1cccc(N2CCN(Cc3cc4ccccn4n3)CC2)n1 |  |  | 6.06 | 6.26 | 6.03 | 8.10 | 4.74 | 6.44 | 5.36 | 6.62 |  |  |  |  |  | 
Brc1cccc(N2CCN(Cc3cnn4ccccc34)CC2)n1 |  |  | 6.68 | 6.82 | 6.39 | 8.59 | 5.41 | 6.92 | 5.92 | 7.68 |  |  |  |  |  | 
FCCOc1ccc(N2CCN(Cc3cc4ccccn4n3)CC2)cc1 |  |  | 4.52 | 4.30 | 4.82 | 7.89 | 4.54 | 5.85 | 5.26 | 5.39 | 2310 | 3850 | 1150 | -37 | 8.04 | 
[18F]c1cccc(N2CCN(Cc3cnn4ccccc34)CC2)n1 | > 98 | 1.98 |  |  |  |  |  |  |  |  |  |  |  |  |  | 
[18F]CCOc1ccccc1N1CCN(Cc2cnn3ccccc23)CC1 |  | 2.15 |  |  |  |  |  |  |  |  |  |  |  |  |  | 
CCCN1CCC[C@@H]2Cc3n[nH]cc3C[C@H]21 [QUINPIROLE] |  |  |  |  |  |  |  |  |  |  |  |  |  |  | 8.15 | 
Clc1ccc(N2CCN(Cc3cc4ccccn4n3)CC2)cc1 |  |  |  |  |  | 8.66 |  | 5.77 |  | 6.57 | 1550 | 2860 | 2410 | <3 |  | 78
Clc1ccc(N2CCN(Cc3cnn4ccccc34)CC2)cc1 [FAUC 113] |  |  |  |  |  | 8.24 |  | 5.85 |  | 6.62 |  |  |  | 26 |  | 
[18F]c1cccc(N2CCN(Cc3cc4ccccn4n3)CC2)n1 | > 99 | 1.78 |  |  |  |  |  |  |  |  |  |  |  |  |  | 
Oc1ccc(N2CCN(Cc3cnn4ccccc34)CC2)cc1 |  |  | 5.21 | 4.06 | 5.47 | 7.70 | 5.00 | 4.92 | 4.61 | 7.09 |  |  |  |  |  | 
Fc1cccc(N2CCN(Cc3cc4ccccn4n3)CC2)n1 |  |  | 5.47 | 5.77 | 5.47 | 7.62 | 4.52 | 5.92 | 5.01 | 6.04 | 142 | 71 | 142 |  |  | 
CCc1cc(Cl)c(OC)c(C(=O)NC[C@@H]2CCCN2CC)c1O |  |  |  |  |  |  |  |  |  |  |  |  |  |  |  | 65
FCCOc1ccccc1N1CCN(Cc2cnn3ccccc23)CC1 |  |  | 6.82 | 6.74 | 6.49 | 8.80 | 5.60 | 6.92 | 5.54 | 8.27 |  |  |  | 71 | 9.00 | 
Fc1cccc(N2CCN(Cc3cnn4ccccc34)CC2)n1 |  |  | 6.48 | 6.66 | 6.23 | 8.06 | 5.14 | 6.54 | 5.27 | 7.06 | 38 | 25 | 67 |  |  | 
FCCOc1ccc(N2CCN(Cc3cnn4ccccc34)CC2)cc1 |  |  | 4.18 | 4.10 | 5.06 | 7.55 | 4.48 | 4.89 | 4.85 | 5.35 | 2360 | 2820 | 311 | -41 | 7.74 | 
FCCOc1ccccc1N1CCN(Cc2cc3ccccn3n2)CC1 |  |  | 7.34 | 7.10 | 6.03 | 8.89 | 5.32 | 5.24 | 4.89 | 7.40 | 35 | 61 | 723 | 49 | 9.10 | 
Oc1ccccc1N1CCN(Cc2cnn3ccccc23)CC1 |  |  | 5.35 | 5.33 | 5.66 | 7.36 | 5.55 | 6.17 | 5.82 | 7.59 |  |  |  |  |  | 
